According to ChEMBL document CHEMBL2150886, “Synthesis of [3β-acetoxy-urs-12-en-28-oyl]-1-monoglyceride and investigation on its anti tumor effects against BGC-823” (Bioorg Med Chem, 2011):
The source made the active and inactive calls. The rule behind the calls is not given here.

Key:
Mus musculus [1] = assay: Toxicity in human BGC823 cells xenografted nude mouse assessed as body weight changes at 6 mg/kg, iv treated on day 1 post tumor implant (reference value: 19.69 +/- 1.21 grams); format: organism-based, BGC-823; parameters: dose 6 mg/kg, route intravenous; settings: in vivo
Mus musculus [2] = assay: Toxicity in human BGC823 cells xenografted nude mouse assessed as body weight changes at 6 mg/kg, iv treated 2 times on day 1 and day 4 post tumor implant (reference value: 20.58 +/- 1.35 grams); format: organism-based, BGC-823; parameters: dose 6 mg/kg, route intravenous; settings: in vivo
Method in brief: (§1)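 Nude mice (male, 5 weeks, 18–22 g) carried subcutaneous BGC-823 xenografts from 1 × 10⁷ cells. Dosing started at about 200 mm³ tumour volume, with eight mice per group. Each dose was 0.2 mL given iv; the saline control received 0.9% saline. Body weight was recorded on days 1, 4, 7, 10, 13 and 16 of treatment and reported as mean ± SD, n = 8.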

Mus musculus [3] = assay: Toxicity in human BGC823 cells xenografted nude mouse assessed as body weight changes at 6 mg/kg, iv treated 3 times on day 1, day 4 and day 7 post tumor implant (reference value: 20.79 +/- 1.29 grams); format: organism-based, BGC-823; parameters: dose 6 mg/kg, route intravenous; settings: in vivo; method in brief: as §1
Mus musculus [4] = assay: Toxicity in human BGC823 cells xenografted nude mouse assessed as body weight changes at 6 mg/kg, iv treated 5 times on day 1, 4, 7, 10 and day 13 post tumor implant (reference value: 20.21 +/- 1.83 grams); format: organism-based, BGC-823; parameters: dose 6 mg/kg, route intravenous; settings: in vivo; method in brief: as §1
Mus musculus [5] = assay: Toxicity in human BGC823 cells xenografted nude mouse assessed as body weight changes at 30 mg/kg, iv treated on day 1 post tumor implant (reference value: 19.69 +/- 1.21 grams); format: organism-based, BGC-823; parameters: dose 30 mg/kg, route intravenous; settings: in vivo; method in brief: as §1
Mus musculus [6] = assay: Toxicity in human BGC823 cells xenografted nude mouse assessed as body weight changes at 30 mg/kg, iv treated 2 times on day 1 and day 4 post tumor implant (reference value: 20.58 +/- 1.35 grams); format: organism-based, BGC-823; parameters: dose 30 mg/kg, route intravenous; settings: in vivo; method in brief: as §1
Mus musculus [7] = assay: Toxicity in human BGC823 cells xenografted nude mouse assessed as body weight changes at 30 mg/kg, iv treated 4 times on day 1, 4, 7 and 10 post tumor implant (reference value: 20.54 +/- 1.45 grams); format: organism-based, BGC-823; parameters: dose 30 mg/kg, route intravenous; settings: in vivo; method in brief: as §1
Mus musculus [8] = assay: Toxicity in human BGC823 cells xenografted nude mouse assessed as body weight changes at 30 mg/kg, iv treated 5 times on day 1, 4, 7, 10 and day 13 post tumor implant (reference value: 20.21 +/- 1.83 grams); format: organism-based, BGC-823; parameters: dose 30 mg/kg, route intravenous; settings: in vivo; method in brief: as §1
Mus musculus [9] = assay: Toxicity in human BGC823 cells xenografted nude mouse assessed as body weight changes at 30 mg/kg, iv treated 5 times on day 1, 4, 7, 10, 13 and day 16 post tumor implant (reference value: 20.12 +/- 1.52 grams); format: organism-based, BGC-823; parameters: dose 30 mg/kg, route intravenous; settings: in vivo; method in brief: as §1
BGC-823 [10] = assay: Induction of cell shrinkage in human BGC823 cells at 30 uM incubated for 48 hrs by MTT assay; format: functional, cell-based
HT-29 = assay: Cytotoxicity against human HT-29 cells incubated for 48 hrs by MTT assay; format: functional, cell-based; settings: HT-29, 48 h
Method in brief: (§2)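 Cells were grown in RPMI-1640 with 10% heat-inactivated FCS at 37 °C under 5% CO₂, seeded at 5 × 10³ per well and left 24 h. Compounds in DMSO were diluted in medium to 0.5% final DMSO; controls received 0.5% DMSO. Exposure was 24–72 h, followed by MTT for 4 h, formazan dissolved in DMSO, and A570. Six wells per sample; IC₅₀ taken at 50% inhibition; ≥3 repeats.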

HepG2 = assay: Cytotoxicity against human HepG2 cells incubated for 48 hrs by MTT assay; format: functional, cell-based; settings: HepG2, 48 h; method in brief: as §2
BGC-823 [11] = assay: Cytotoxicity against human BGC823 cells by MTT assay; format: functional, cell-based; method in brief: as §2
BGC-823 [12] = assay: Cell cycle arrest in human BGC823 cells assessed as accumulation of cells at subG0/G1 phase at 20 uM incubated for 72 hrs by propidium iodide staining based flow cytometry (Rvb= 0.66%); format: functional
Method in brief: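 BGC-823 cells were exposed to 20 µM for 24, 48 or 72 h, or to 10, 20 or 40 µM for 48 h. About 10⁶ cells were harvested and stained with propidium iodide using a cell cycle kit, then analysed by flow cytometry. Percentages were read for sub-G0/G1, G0/G1, S and G2/M. Each experiment was run at least three times; mean ± SD.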

BGC-823 [13] = assay: Induction of apoptosis in human BGC823 cells assessed as viable cell population at 10 uM by annexinV/propidium iodide staining (reference value: 95.5%); format: functional
BGC-823 [14] = assay: Induction of apoptosis in human BGC823 cells assessed as early apoptotic cell population at 10 uM by annexinV/propidium iodide staining (reference value: 1.9%); format: functional
BGC-823 [15] = assay: Induction of apoptosis in human BGC823 cells assessed as necrotic damaged cell population at 10 uM by annexinV/propidium iodide staining (reference value: 0.5%; format: functional
BGC-823 [16] = assay: Induction of apoptosis in human BGC823 cells assessed as viable cell population at 20 uM by annexinV/propidium iodide staining (reference value: 95.5%); format: functional
BGC-823 [17] = assay: Induction of apoptosis in human BGC823 cells assessed as early apoptotic cell population at 20 uM by annexinV/propidium iodide staining (reference value: 1.9%); format: functional
BGC-823 [18] = assay: Induction of apoptosis in human BGC823 cells assessed as viable cell population at 30 uM by annexinV/propidium iodide staining (reference value: 95.5%); format: functional
BGC-823 [19] = assay: Induction of apoptosis in human BGC823 cells assessed as viable cell population at 40 uM by annexinV/propidium iodide staining (reference value: 95.5%); format: functional
BGC-823 [20] = assay: Induction of apoptosis in human BGC823 cells assessed as increase in caspase 3 activity at 10 to 20 uM incubated for 48 hrs; format: functional, cell-based
Method in brief: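 BGC-823 cells were exposed to 0, 10 or 20 µM for 48 h, detached with trypsin/EDTA and washed in cold PBS. About 10⁶ cells were lysed, and the lysate was incubated 1 h with Ac-DEVD-pNA, with cleavage read at 405 nm. Activity was normalised to Bradford protein and expressed relative to the untreated control. Mean ± SD of three independent experiments.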

BGC-823 [21] = assay: Reduction in survivin protein expression in human BGC823 cells at 10 uM incubated for 48 hrs by Western blotting; format: functional
Method in brief: (§3)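 BGC-823 cells were treated with 10, 20 or 40 µM for 48 h, detached with trypsin/EDTA, and more than 10⁶ cells were lysed. Protein was quantified by Bradford, and 150–200 µg per lane was run on 12.5% SDS-PAGE and transferred to PVDF. Antibodies: Survivin 1:1000, Bcl-2 1:200, β-actin 1:1000; HRP secondary 1 h; ECL detection. Expression was quantified relative to control.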

BGC-823 [22] = assay: Reduction in BCL-2 protein expression in human BGC823 cells at 1o to 40 uM incubated for 48 hrs by Western blotting; format: functional, cell-based; method in brief: as §3
BGC-823 [23] = assay: Antitumor activity against human BGC823 cells xenografted in nude mouse assessed as reduction in tumor volume at 6 mg/kg, iv dosed 5 times; format: functional; parameters: scale not given: the % may be the effect or the level left
Method in brief: (§4)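 Male nude mice (5 weeks, 18–22 g) inoculated subcutaneously with 1 × 10⁷ BGC-823 cells. At about 200 mm³ tumours, animals were randomised into four groups of eight. Each received 0.2 mL iv by tail vein; controls got 0.9% saline. Tumour volume was measured daily as 0.5 × length × width²; tumours were weighed at the end. Values are mean ± SD, n = 8.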

BGC-823 [24] = assay: Antitumor activity against human BGC823 cells xenografted in nude mouse assessed as reduction in tumor volume at 30 mg/kg, iv dosed 5 times; format: functional; parameters: scale not given: the % may be the effect or the level left; method in brief: as §4

SMILES: CC(=O)O[C@H]1CC[C@]2(C)[C@H]3CC=C4[C@@H]5[C@@H](C)[C@H](C)CC[C@]5(C(=O)OCC(O)CO)CC[C@@]4(C)[C@]3(C)CC[C@H]2C1(C)C (stereo partly specified)
- Activity (Mus musculus [1]): 19.21 g
- Activity (Mus musculus [2]): 20.66 g
- Activity (Mus musculus [3]): 20.13 g
- Activity (Mus musculus [4]): 20.07 g
- Activity (Mus musculus [5]): 19.26 g
- Activity (Mus musculus [6]): 19.61 g
- Activity (Mus musculus [7]): 19.16 g
- Activity (Mus musculus [8]): 19.69 g
- Activity (Mus musculus [9]): 19.57 g
- Activity (BGC-823 [10]): Active
- IC50 (HT-29): 18.4 µM
- IC50 (HepG2): 27.5 µM
- IC50 (BGC-823 [11]): 15.7 µM
- Activity (BGC-823 [12]): 13.63%
- Activity (BGC-823 [13]): 92.7%
- Activity (BGC-823 [14]): 4.5%
- Activity (BGC-823 [15]): 0.2%
- Activity (BGC-823 [16]): 72.2%
- Activity (BGC-823 [17]): 19.4%
- Activity (BGC-823 [18]): 19.4%
- Activity (BGC-823 [19]): 2%
- Activity (BGC-823 [20]): Active
- Activity (BGC-823 [21]): 37.6%
- Activity (BGC-823 [22]): Active
- Activity (BGC-823 [23]): 29.3%
- Activity (BGC-823 [24]): 41.9%
